pIC50: −log10 of the molar value.
How the values were obtained:
[1] = Half life in monkey liver microsomes; assay type: ADME, Macaca mulatta, microsome; details: rhesus monkey
[2] = AUC (0 to infinity) in Sprague-Dawley rat at 1 mg/kg, iv by LC-MS/MS analysis; assay type: ADME, organism-based; set-up: dose 1 mg/kg, time infinity, route intravenous; details: in vivo
[3] = Half life in Sprague-Dawley rat at 10 mg/kg, po administered via gavage by LC-MS/MS analysis; assay type: ADME, organism-based; details: in vivo
Method in brief: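 Male Sprague-Dawley rats (200-240 g) were dosed either by tail vein at 1 mg/kg in 2% DMSO/20% PEG400/78% buffered saline or by oral gavage at 10 mg/kg in 0.5% methylcellulose. Blood was drawn by orbital sinus puncture at 2 min to 24 h into heparin, and plasma was analysed by LC/MS/MS in SRM mode. Parameters came from non-compartmental analysis.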

[4] = molecular target: Mitogen-activated protein kinase 1 (Homo sapiens) (UniProt P28482); assay: Inhibition of MAPK1 (unknown origin) at 1 uM relative to control
[5] = Clearance in Sprague-Dawley rat at 1 mg/kg, iv after 24 hrs by LC-MS/MS analysis; assay type: ADME, organism-based; details: in vivo
Method in brief: (§1)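 Male Sprague-Dawley rats (200-240 g) received 1 mg/kg by tail-vein injection in 2% DMSO, 20% PEG400 and 78% buffered saline, or 10 mg/kg by oral gavage in 0.5% methylcellulose. Orbital sinus blood was drawn into heparinized tubes at 2, 5, 15 and 30 min and at 1, 2, 4, 8, 12 and 24 h, then centrifuged. Plasma was measured by LC/MS/MS in SRM mode, with non-compartmental analysis.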

[6] = AUC (0 to 24 hrs) in Sprague-Dawley rat at 10 mg/kg, po administered via gavage by LC-MS/MS analysis; assay type: ADME, organism-based; set-up: time < 24 hr, dose 10 mg/kg, route oral; details: in vivo
[7] = molecular target: Protein kinase C beta type (Homo sapiens) (UniProt P05771); assay: Inhibition of PRKCB1 (unknown origin) at 1 uM relative to control
[8] = Half life in rat hepatocytes; assay type: ADME, cell-based, Hepatocyte
[9] = system: NCI-H1975; assay: Antiproliferative activity against human NCI-H1975 cells harboring EGFR L858R/T790M double mutant; assay type: functional, cell-based
Method in brief: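 A431 was grown in EMEM with 10% FBS; HCC827 and NCI-H1975 were grown in RPMI-1640 with 10% FBS. Cell viability experiments were repeated at least three times.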

[10] = Oral bioavailability in Sprague-Dawley rat at 10 mg/kg administered via gavage after 24 hrs by LC-MS/MS analysis; assay type: ADME, organism-based; details: in vivo; method in brief: as §1
[11] = molecular target: Vascular endothelial growth factor receptor 2 (Homo sapiens) (UniProt P35968); assay: Inhibition of KDR (unknown origin) at 1 uM relative to control
[12] = molecular target: Serine/threonine-protein kinase Chk2 (Homo sapiens) (UniProt O96017); assay: Inhibition of CHEK2 (CHK2) (unknown origin) at 1 uM relative to control
[13] = molecular target: Tyrosine-protein kinase Lyn (Homo sapiens) (UniProt P07948); assay: Inhibition of LYN-B (unknown origin) at 1 uM relative to control
[14] = species: Homo sapiens; assay: Inhibition of 746 to 750 truncated EGFR (unknown origin) at 1 uM relative to control
[15] = molecular target: Testis-specific serine/threonine-protein kinase 1 (Homo sapiens) (UniProt Q9BXA7); assay: Inhibition of STK22D (unknown origin) at 1 uM relative to control
[16] = molecular target: cGMP-dependent protein kinase 1 (Homo sapiens) (UniProt Q13976); assay: Inhibition of PRKG1 (unknown origin) at 1 uM relative to control
[17] = molecular target: MAP kinase-interacting serine/threonine-protein kinase 2 (Homo sapiens) (UniProt Q9HBH9); assay: Inhibition of MKNK2 (unknown origin) at 1 uM relative to control
[18] = system: NCI-H1975; assay: In vivo anti tumor activity against human NCI-H1975 cells xenografted in nude C.B-17 SCID mouse model assessed as tumor growth inhibition at 5 mg/kg, ig for 18 days measured twice a week relative to control; assay type: functional; details: NCI-H1975, po, 432 h, read-out: TGI
Method in brief: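 H1975 s.c. xenografts (5 × 10^6 cells) were grown in C.B-17 SCID mice and randomized at 100-150 mm3 (n = 9). Mice were dosed intragastrically once daily for 18 days against a PBS control. TGI% = (TWcontrol − TWtreatment)/TWcontrol × 100, where TW is the mean tumor weight on day 18.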

[19] = molecular target: Tyrosine-protein kinase JAK2 (Homo sapiens) (UniProt O60674); assay: Inhibition of JAK2 (unknown origin) at 1 uM relative to control
[20] = molecular target: Proto-oncogene tyrosine-protein kinase Src (Homo sapiens) (UniProt P12931); assay: Inhibition of SRC (unknown origin) at 1 uM relative to control
[21] = MRT in Sprague-Dawley rat at 1 mg/kg, iv by LC-MS/MS analysis; assay type: ADME, organism-based; details: in vivo; method in brief: as §1
[22] = molecular target: BDNF/NT-3 growth factors receptor (Homo sapiens) (UniProt Q16620); assay: Inhibition of NTRK2 (unknown origin) at 1 uM relative to control
[23] = system: RAF proto-oncogene serine/threonine-protein kinase (Homo sapiens), P04049 [Y340D,Y341D]; assay: Inhibition of RAF1 Y340D/Y341D double mutant (unknown origin) at 1 uM relative to control
[24] = Cmax in Sprague-Dawley rat at 10 mg/kg, po administered via gavage after 24 hrs by LC-MS/MS analysis; assay type: ADME, organism-based; set-up: dose 10 mg/kg, route oral; details: in vivo; method in brief: as §1
[25] = Half life in dog liver microsomes; assay type: ADME, Canis lupus familiaris, microsome
[26] = molecular target: Inhibitor of nuclear factor kappa-B kinase subunit alpha (Homo sapiens) (UniProt O15111); assay: Inhibition of CHUK (unknown origin) at 1 uM relative to control
[27] = molecular target: Protein-tyrosine kinase 6 (Homo sapiens) (UniProt Q13882); assay: Inhibition of PTK6 (unknown origin) at 1 uM relative to control
[28] = molecular target: Dual specificity protein kinase CLK1 (Homo sapiens) (UniProt P49759); assay: Inhibition of CLK1 (unknown origin) at 1 uM relative to control
[29] = molecular target: Tyrosine-protein kinase TXK (Homo sapiens) (UniProt P42681); assay: Inhibition of TXK (unknown origin) at 1 uM relative to control
[30] = MRT in Sprague-Dawley rat at 10 mg/kg, po administered via gavage by LC-MS/MS analysis; assay type: ADME, organism-based; details: in vivo; method in brief: as §1
[31] = molecular target: Voltage-gated inwardly rectifying potassium channel KCNH2 (Homo sapiens, UniProt Q12809); assay: Inhibition of human ERG expressed in HEK293 cells by lonWorks Quattro analysis; assay type: cell-based
[32] = molecular target: Focal adhesion kinase 1 (Homo sapiens) (UniProt Q05397); assay: Inhibition of PTK2 (unknown origin) at 1 uM relative to control
[33] = molecular target: Protein kinase C alpha type (Homo sapiens) (UniProt P17252); assay: Inhibition of PRKCA (unknown origin) at 1 uM relative to control
[34] = system: NCI-H1975; assay: In vivo anti tumor activity against human NCI-H1975 cells xenografted in nude C.B-17 SCID mouse model assessed as tumor volume at 20 mg/kg, ig for 18 days measured twice a week (reference value: 948.05 mm3); assay type: functional
[35] = Half life in human hepatocytes; assay type: ADME, cell-based, Hepatocyte
[36] = Intrinsic clearance in rat hepatocytes assessed per million cells; assay type: ADME, cell-based, Hepatocyte

Chain of Tyrosine-protein kinase TXK (Homo sapiens) (P42681 whole entry): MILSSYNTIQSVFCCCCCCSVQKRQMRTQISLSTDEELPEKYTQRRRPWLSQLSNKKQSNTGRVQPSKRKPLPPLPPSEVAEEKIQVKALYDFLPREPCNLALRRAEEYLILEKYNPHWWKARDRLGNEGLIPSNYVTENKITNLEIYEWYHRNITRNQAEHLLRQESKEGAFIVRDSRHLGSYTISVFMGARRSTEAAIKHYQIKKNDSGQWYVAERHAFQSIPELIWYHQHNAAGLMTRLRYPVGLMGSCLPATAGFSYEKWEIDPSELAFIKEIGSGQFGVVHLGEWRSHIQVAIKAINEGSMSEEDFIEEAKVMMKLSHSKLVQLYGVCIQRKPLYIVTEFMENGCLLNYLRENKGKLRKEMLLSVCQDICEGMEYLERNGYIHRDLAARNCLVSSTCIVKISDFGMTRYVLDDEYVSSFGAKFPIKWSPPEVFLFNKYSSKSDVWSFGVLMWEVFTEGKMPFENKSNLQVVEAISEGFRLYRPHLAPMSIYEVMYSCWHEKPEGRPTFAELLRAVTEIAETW
Chain of Mitogen-activated protein kinase 1 (Homo sapiens) (P28482 whole entry): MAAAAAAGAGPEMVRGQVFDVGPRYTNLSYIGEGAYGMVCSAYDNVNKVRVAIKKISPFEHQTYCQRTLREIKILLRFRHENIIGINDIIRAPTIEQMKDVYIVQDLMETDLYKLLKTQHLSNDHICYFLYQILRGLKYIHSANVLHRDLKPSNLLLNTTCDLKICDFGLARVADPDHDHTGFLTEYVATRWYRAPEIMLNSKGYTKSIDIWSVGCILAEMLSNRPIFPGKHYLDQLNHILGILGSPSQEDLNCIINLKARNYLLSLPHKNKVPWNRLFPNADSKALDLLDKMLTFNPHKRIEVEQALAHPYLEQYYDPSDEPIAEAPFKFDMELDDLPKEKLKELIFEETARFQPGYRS
Chain of Inhibitor of nuclear factor kappa-B kinase subunit alpha (Homo sapiens) (O15111 whole entry): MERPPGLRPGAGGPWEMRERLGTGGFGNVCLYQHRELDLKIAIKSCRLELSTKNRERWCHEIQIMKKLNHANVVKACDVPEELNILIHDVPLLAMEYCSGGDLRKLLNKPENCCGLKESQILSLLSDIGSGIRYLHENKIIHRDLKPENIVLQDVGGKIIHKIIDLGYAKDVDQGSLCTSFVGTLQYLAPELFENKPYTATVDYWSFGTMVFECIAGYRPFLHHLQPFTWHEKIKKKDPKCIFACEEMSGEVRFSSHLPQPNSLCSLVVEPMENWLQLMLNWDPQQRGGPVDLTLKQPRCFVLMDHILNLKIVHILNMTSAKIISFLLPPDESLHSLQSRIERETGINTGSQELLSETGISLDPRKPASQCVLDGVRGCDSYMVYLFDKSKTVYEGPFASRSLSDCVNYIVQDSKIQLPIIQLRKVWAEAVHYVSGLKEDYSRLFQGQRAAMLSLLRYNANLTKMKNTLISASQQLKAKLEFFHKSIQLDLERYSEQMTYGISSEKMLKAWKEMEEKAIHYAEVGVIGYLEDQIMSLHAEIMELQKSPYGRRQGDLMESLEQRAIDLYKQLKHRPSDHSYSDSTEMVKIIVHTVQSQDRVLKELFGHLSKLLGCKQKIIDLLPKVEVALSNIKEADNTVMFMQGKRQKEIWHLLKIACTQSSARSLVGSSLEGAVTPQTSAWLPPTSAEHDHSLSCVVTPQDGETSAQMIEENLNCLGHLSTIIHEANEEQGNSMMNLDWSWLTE
Chain of Dual specificity protein kinase CLK1 (Homo sapiens) (P49759 whole entry, looked up): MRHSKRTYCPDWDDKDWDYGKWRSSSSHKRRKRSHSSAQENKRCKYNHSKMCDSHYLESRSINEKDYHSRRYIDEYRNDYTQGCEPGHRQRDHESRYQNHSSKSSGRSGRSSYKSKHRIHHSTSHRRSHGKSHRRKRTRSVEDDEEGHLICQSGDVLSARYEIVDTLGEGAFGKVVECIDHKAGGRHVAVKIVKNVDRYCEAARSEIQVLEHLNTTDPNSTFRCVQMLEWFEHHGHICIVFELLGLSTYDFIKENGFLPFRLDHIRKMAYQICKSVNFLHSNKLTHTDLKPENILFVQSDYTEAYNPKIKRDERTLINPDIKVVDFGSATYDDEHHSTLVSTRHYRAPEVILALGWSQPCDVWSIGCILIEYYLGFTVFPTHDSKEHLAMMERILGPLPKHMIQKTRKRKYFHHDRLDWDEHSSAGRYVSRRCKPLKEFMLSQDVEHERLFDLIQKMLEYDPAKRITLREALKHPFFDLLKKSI
Chain of Protein-tyrosine kinase 6 (Homo sapiens) (Q13882 whole entry, looked up): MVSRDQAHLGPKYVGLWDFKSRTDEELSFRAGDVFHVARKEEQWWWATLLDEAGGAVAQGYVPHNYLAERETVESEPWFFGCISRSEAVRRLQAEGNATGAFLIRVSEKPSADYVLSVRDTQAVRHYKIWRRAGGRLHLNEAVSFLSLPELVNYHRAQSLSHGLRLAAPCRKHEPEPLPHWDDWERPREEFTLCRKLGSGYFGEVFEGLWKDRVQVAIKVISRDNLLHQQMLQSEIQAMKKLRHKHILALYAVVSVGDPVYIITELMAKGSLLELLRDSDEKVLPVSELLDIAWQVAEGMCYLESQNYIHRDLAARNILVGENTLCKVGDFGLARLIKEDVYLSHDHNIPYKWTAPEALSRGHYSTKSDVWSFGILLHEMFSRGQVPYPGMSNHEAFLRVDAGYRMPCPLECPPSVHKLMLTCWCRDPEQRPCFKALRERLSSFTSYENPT
Chain of MAP kinase-interacting serine/threonine-protein kinase 2 (Homo sapiens) (Q9HBH9 whole entry, looked up): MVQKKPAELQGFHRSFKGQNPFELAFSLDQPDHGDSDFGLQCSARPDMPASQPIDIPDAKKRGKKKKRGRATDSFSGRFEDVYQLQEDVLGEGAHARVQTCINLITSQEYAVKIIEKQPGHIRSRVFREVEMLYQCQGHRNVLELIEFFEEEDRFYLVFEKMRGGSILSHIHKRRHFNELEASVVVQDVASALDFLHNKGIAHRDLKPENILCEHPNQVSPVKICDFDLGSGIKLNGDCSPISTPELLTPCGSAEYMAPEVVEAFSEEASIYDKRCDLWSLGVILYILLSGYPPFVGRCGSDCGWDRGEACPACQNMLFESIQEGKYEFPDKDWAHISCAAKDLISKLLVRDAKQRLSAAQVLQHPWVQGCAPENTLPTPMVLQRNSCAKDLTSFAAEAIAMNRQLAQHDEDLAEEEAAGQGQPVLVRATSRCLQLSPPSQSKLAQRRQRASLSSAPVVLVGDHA
Chain of Voltage-gated inwardly rectifying potassium channel KCNH2 (Q12809 whole entry): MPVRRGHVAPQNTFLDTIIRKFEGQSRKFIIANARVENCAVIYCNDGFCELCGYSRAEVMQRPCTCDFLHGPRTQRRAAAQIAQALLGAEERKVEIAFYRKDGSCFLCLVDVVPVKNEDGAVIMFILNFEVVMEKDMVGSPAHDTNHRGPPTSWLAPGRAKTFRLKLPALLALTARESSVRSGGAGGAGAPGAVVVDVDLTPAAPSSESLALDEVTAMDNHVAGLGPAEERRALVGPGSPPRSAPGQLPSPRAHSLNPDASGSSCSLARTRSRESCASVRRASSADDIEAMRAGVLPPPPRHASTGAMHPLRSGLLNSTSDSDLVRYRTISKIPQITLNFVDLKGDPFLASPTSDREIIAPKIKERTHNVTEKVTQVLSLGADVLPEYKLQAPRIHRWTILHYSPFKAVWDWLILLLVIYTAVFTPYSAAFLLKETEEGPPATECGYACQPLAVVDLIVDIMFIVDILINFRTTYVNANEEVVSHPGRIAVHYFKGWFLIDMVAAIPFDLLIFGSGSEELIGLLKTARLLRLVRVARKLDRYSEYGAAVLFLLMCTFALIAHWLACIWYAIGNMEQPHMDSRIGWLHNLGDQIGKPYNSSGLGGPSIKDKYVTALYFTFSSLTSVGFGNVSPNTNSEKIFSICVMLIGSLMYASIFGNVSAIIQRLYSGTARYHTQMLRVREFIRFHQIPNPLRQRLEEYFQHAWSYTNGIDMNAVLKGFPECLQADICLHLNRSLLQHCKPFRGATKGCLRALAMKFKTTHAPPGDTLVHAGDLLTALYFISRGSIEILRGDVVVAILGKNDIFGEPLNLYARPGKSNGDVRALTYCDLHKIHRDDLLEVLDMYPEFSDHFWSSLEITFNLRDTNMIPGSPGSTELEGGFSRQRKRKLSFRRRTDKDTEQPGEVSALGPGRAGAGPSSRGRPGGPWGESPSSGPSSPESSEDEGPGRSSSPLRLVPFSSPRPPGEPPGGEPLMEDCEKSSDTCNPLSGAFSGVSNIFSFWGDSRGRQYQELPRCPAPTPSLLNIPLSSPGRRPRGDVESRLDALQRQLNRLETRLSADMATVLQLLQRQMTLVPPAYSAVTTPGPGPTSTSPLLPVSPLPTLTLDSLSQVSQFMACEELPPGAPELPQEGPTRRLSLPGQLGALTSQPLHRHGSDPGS

C=CC(=O)Nc1cc(Nc2nccc(-c3cn4c5c(cccc35)CCC4)n2)c(OC)cc1N(C)CCN(C)C
half-life [1]: 0.482 h | AUC(0-inf) [2]: 194 ng·h/mL | half-life [3]: 4.1 h | inhibition [4]: -3% | clearance [5]: 86.2 mL/min/kg | AUC(0-t) at 24 h [6]: 995 ng·h/mL | inhibition [7]: 2% | half-life [8]: 0.55 h | pIC50 [9]: 6.99 | bioavailability [10]: 52.4% | inhibition [11]: 37% | inhibition [12]: -2% | inhibition [13]: 15% | inhibition [14]: 110% | inhibition [15]: 72% | inhibition [16]: 5% | inhibition [17]: 117% | inhibition in vivo at 5 mg/kg [18]: 46.8% | inhibition [19]: -6% | inhibition [20]: 16% | MRT [21]: 4.7 h | inhibition [22]: -1% | inhibition [23]: 8% | Cmax [24]: 111 ng/mL | half-life [25]: 0.525 h | inhibition [26]: 14% | inhibition [27]: 83% | inhibition [28]: 20% | inhibition [29]: 88% | MRT [30]: 5.7 h | pIC50 [31]: 5.07 | inhibition [32]: 73% | inhibition [33]: 1% | Activity [34]: 113.52 mm3 | half-life [35]: 2.31 h | CLH [36]: 21 µL/min/10^6 cells
